Data as given in ChEMBL document CHEMBL3785029, “Synthesis and Characterization of Fatty Acid Conjugates of Niacin and Salicylic Acid” (J Med Chem, 2016).
Active and inactive are the calls of the source. No cut-off for these calls is given here.

Tests used:
[1] = test system: Plasma; experiment: Drug level in Sprague-Dawley rat plasma treated with N-(2-(4Z,7Z,10Z,13Z,16Z,19Z)-docosa-4,7,10,13,16,19-hexaenamidoethyl)-2-hydroxybenzamide at 300 mg/kg, po measured up to 24 hrs post dose; assay type: ADME, organism-based; conditions: in vivo
Outline: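 Single oral dose of 300 mg/kg to Sprague Dawley rats. Plasma collected at 0, 0.5, 1, 2, 4, 8 and 24 hr. Analytes were the parent, the salicylate-linker and linker-DHA metabolites, salicylic acid and salicyluric acid; Cmax and AUClast derived.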

[2] = Drug uptake in endoplasmic reticulum of CellLight ER-RFP/BacMam 2-treated human HuH7 cells at 25 uM after 30 mins by DAPI staining-based confocal microscopy; assay type: ADME, cell-based; conditions: huh-7, 0.5 h
Outline: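 HuH-7 cells were plated overnight in 10% FBS DMEM and transduced with CellLight ER-RFP BacMam 2.0 for 48 h. They were then exposed to fluorescent conjugate at 25 µM in DMEM for 30 min, fixed in 4% paraformaldehyde for 2 min at 37 °C and washed with PBS. Imaging was by confocal microscopy with a 63X lens.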

[3] = species: Mus musculus; experiment: Inhibition of NFkappaB in mouse RAW 264.7 cells at 78.7 uM preincubated for 2 hrs followed by LPS addition for 3 hrs by luciferase reporter gene assay relative to control; assay type: cell-based
[4] = biological target: T1, Fatty-acid amide hydrolase 1 (Homo sapiens, UniProt O00519); experiment: Drug metabolism in human HepG2 cells assessed as FAAH-mediated compound hydrolysis by measuring level of deuterium-labelled EPA-d5 released at 50 uM by LC/MS-MS analysis; assay type: ADME, cell-based; conditions: hepg2, 50 µM, TDE = time-dependent effect
T1 sequence (O00519 whole entry): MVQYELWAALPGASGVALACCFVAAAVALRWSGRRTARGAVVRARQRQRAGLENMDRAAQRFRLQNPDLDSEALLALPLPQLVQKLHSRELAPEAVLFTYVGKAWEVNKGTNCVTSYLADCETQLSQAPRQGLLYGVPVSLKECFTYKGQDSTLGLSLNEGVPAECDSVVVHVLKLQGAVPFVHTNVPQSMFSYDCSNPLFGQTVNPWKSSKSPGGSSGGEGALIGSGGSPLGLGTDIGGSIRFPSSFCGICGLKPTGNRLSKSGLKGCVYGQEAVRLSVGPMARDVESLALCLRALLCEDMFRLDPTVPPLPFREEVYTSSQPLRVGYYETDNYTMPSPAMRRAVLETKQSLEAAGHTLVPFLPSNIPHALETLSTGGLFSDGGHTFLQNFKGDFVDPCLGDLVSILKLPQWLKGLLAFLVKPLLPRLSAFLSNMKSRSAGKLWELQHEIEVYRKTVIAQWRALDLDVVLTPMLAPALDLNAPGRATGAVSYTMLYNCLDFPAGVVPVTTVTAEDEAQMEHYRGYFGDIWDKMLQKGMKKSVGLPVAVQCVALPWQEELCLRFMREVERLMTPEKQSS

[5] = Drug uptake in endoplasmic reticulum of CellLight ER-RFP-treated human HuH7 cells at 25 uM after 30 mins by DAPI staining-based confocal microscopy in presence of endocytosis inhibitor dynasore; assay type: ADME, cell-based; conditions: huh-7, 0.5 h
Outline: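 HuH-7 cells were transduced with CellLight ER-RFP BacMam 2.0 for 48 h and pretreated with 80 µM dynasore. They were then exposed to compound for 30 min, fixed in 4% formaldehyde for 2 min at 37 °C and mounted with anti-fade DAPI. Imaging was by confocal microscopy with a 63X lens.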

[6] = Drug uptake in lysosomes of CellLight ER-RFP/BacMam 2-treated human HuH7 cells at 25 uM after 30 mins by DAPI staining-based confocal microscopy; assay type: ADME, cell-based, Lysosome; conditions: huh-7, 0.5 h
Outline: (§1)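 HuH-7 hepatocellular carcinoma cells were plated overnight in DMEM with 10% FBS. They were transduced for 48 h with BacMam CellLight ER-RFP or Late Endosomes-RFP organelle markers. Cells were then exposed for 30 min to fluorescent cis-parinaric acid conjugate in DMEM at 25 µM. They were fixed in 4% paraformaldehyde for 2 min at 37 °C, washed with PBS, mounted with anti-fade DAPI and imaged by confocal microscopy at 63X.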

[7] = biological target: T2, Sterol regulatory element-binding protein 2 (Homo sapiens) (UniProt Q12772); experiment: Induction of SREBP2 maturation in human HepG2 cells at 10 uM after overnight incubation by immunoblot analysis; assay type: cell-based
T2 sequence (whole entry): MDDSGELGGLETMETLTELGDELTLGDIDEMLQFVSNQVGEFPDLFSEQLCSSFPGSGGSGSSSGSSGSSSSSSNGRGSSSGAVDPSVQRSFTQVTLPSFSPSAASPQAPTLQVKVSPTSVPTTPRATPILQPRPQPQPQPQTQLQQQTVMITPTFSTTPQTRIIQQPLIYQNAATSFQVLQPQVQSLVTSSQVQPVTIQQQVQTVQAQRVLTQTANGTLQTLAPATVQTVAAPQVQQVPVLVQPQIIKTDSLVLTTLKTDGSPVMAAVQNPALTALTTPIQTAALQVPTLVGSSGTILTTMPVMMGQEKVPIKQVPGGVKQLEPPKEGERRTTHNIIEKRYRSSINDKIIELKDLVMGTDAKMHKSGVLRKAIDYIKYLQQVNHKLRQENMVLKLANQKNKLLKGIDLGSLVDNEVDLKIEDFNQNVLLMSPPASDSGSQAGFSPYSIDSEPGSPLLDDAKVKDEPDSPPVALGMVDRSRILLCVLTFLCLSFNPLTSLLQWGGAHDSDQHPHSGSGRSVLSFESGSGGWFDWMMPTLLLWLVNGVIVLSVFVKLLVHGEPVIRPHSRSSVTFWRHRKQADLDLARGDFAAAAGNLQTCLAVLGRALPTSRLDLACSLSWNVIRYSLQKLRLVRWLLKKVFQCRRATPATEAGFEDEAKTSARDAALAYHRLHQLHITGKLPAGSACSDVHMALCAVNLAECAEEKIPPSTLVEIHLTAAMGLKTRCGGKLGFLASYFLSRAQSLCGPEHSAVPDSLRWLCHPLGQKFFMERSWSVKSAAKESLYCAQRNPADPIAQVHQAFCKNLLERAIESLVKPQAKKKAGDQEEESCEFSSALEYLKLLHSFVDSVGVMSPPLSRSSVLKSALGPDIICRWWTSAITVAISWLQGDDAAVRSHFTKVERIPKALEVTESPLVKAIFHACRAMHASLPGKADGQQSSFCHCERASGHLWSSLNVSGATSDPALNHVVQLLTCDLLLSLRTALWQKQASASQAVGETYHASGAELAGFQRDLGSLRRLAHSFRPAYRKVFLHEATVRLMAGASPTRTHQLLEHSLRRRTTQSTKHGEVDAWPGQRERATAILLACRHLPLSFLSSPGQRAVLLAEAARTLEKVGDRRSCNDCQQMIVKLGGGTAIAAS
Outline: (§2)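 Human HepG2 cells were incubated with test agents, including 10 µM atorvastatin alone or combined with conjugate. The mature form of SREBP-2 protein was then assessed.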

[8] = biological target: T2, Sterol regulatory element-binding protein 2 (Homo sapiens); experiment: Inhibition of SREBP2 in human HepG2 cells assessed as reduction of PCSK9 secretion at 50 uM after 16 hrs by ELISA; assay type: cell-based
Outline: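 Human HepG2 cells were treated in culture. Secreted PCSK9 in the culture supernatant was quantified with a human-specific PCSK9 ELISA.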

[9] = biological target: T2, Sterol regulatory element-binding protein 2 (Homo sapiens); experiment: Inhibition of SREBP2 maturation in human HepG2 cells at 50 uM after overnight incubation by immunoblot analysis; assay type: cell-based; outline: as §2
[10] = species: Mus musculus; conditions: 3.2 mM
[11] = Drug uptake in lysosomes of human HuH7 cells at 25 uM after 30 mins by LysoTracker/DAPI staining-based confocal microscopy; assay type: ADME, cell-based, Lysosome; conditions: huh-7, 0.5 h
[12] = Drug uptake in endoplasmic reticulum of human HuH7 cells at 25 uM after 30 mins by LysoTracker/DAPI staining-based confocal microscopy; assay type: ADME, cell-based; conditions: huh-7, 0.5 h; outline: as §1
[13] = Cmax in portal vein cannulated Sprague-Dawley rat at 30 mg/kg, po measured up to 140 mins; assay type: ADME, organism-based; design: dose 30 mg/kg, route oral; conditions: portal vein blood
Outline: (§3)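 Sprague Dawley rats surgically fitted with indwelling jugular vein and portal vein cannulas; oral dosing, then serial blood draws from both portal and jugular veins at 10, 20, 40 min and 1, 2, 4, 6 hr post dose; plasma analysed for parent and metabolites by LC/MS/MS.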

[14] = Cmax in jugular vein cannulated Sprague-Dawley rat at 30 mg/kg, po measured up to 140 mins; assay type: ADME, organism-based; design: dose 30 mg/kg, route oral; conditions: jugular vein blood; outline: as §3
[15] = test system: Rattus norvegicus; experiment: Cmax in portal vein cannulated Sprague-Dawley rat assessed nicotinuric acid at 30 mg/kg, po measured up to 140 mins; assay type: ADME, organism-based; design: dose 30 mg/kg, route oral; conditions: in vivo; outline: as §3
[16] = test system: Rattus norvegicus; experiment: Cmax in jugular vein cannulated Sprague-Dawley rat assessed nicotinuric acid at 30 mg/kg, po measured up to 140 mins; assay type: ADME, organism-based; design: dose 30 mg/kg, route oral; conditions: in vivo; outline: as §3
[17] = test system: Rattus norvegicus; experiment: Cmax in portal vein cannulated Sprague-Dawley rat assessed as (S)-N-(pyrrolidin-3-yl)nicotinamide at 30 mg/kg, po measured up to 140 mins; assay type: ADME, organism-based; design: dose 30 mg/kg, route oral; conditions: in vivo; outline: as §3
[18] = test system: Rattus norvegicus; experiment: Cmax in jugular vein cannulated Sprague-Dawley rat assessed as (S)-N-(pyrrolidin-3-yl)nicotinamide at 30 mg/kg, po measured up to 140 mins; assay type: ADME, organism-based; design: dose 30 mg/kg, route oral; conditions: in vivo; outline: as §3
[19] = AUClast in Sprague-Dawley rat at 30 mg/kg, po administered as single dose measured up to 6 hrs post dose by LC/MS/MS analysis; conditions: in vivo
[20] = biological target: T2, Sterol regulatory element-binding protein 2 (Homo sapiens); conditions: HepG2, 10 uM
[21] = in vivo; conditions: Sprague-Dawley, rat, po, 30 mg/kg
[22] = test system: Rattus norvegicus; experiment: Cmax in portal vein cannulated Sprague-Dawley rat assessed as N-(2-(methylamino)ethyl)nicotinamide at 30 mg/kg, po measured up to 140 mins; assay type: ADME, organism-based; design: dose 30 mg/kg, route oral; conditions: in vivo, BLD = below limit of detection; outline: as §3
[23] = test system: Rattus norvegicus; experiment: Cmax in jugular vein cannulated Sprague-Dawley rat assessed as N-(2-(methylamino)ethyl)nicotinamide at 30 mg/kg, po measured up to 140 mins; assay type: ADME, organism-based; design: dose 30 mg/kg, route oral; conditions: in vivo, BLD = below limit of detection; outline: as §3
[24] = test system: Liver; experiment: Drug uptake in Sprague-Dawley rat liver at 100 mg/kg, po qd for 3 days measured 4 hrs post last dose; assay type: ADME, organism-based; conditions: in vivo
Outline: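 Sprague Dawley rats (n = 6) dosed 100 mg/kg once daily for 3 days; plasma and tissues collected four hours after the last dose and analysed for parent compound and metabolites.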

## NCCNC(=O)c1ccccc1O
[1]
  Drug metabolism: metabolite_detected

## CC\C=C/C=C/C=C/C=C\CCCCCCCC(=O)NCCNC(=O)c1ccccc1O
[2]
  Drug uptake: Active

## CC/C=C\C/C=C\C/C=C\C/C=C\C/C=C\C/C=C\CCC(=O)O
[3]
  inhibition: Active

## [2H]C([2H])([2H])C([2H])([2H])/C=C\C/C=C\C/C=C\C/C=C\C/C=C\CCCC(=O)NCCNC(=O)c1cccnc1
[4]
  Drug metabolism: tde

## CC\C=C/C=C/C=C/C=C\CCCCCCCC(=O)NCCNC(=O)c1cccnc1
[5]
  Drug uptake: Not Active
[6]
  Drug uptake: Not Active
[2]
  Drug uptake: Active

## CC(C)c1c(C(=O)Nc2ccccc2)c(-c2ccccc2)c(-c2ccc(F)cc2)n1CC[C@@H](O)C[C@@H](O)CC(=O)O
[7]
  Activity: Active

## CC/C=C\C/C=C\C/C=C\C/C=C\C/C=C\CCCC(=O)O
[8]
  inhibition: inactive
[9]
  inhibition: inactive

## O=C(O)c1ccccc1O [SALICYLIC ACID]
[1]
  Drug metabolism: metabolite_detected
[10]
  inhibition: Active

## CC\C=C/C=C/C=C/C=C\CCCCCCCC(=O)O
[11]
  Drug uptake: Not Active
[12]
  Drug uptake: Not Active

## CC/C=C\C/C=C\C/C=C\C/C=C\C/C=C\CCCC(=O)N1CCC(NC(=O)c2cccnc2)C1 (single isomer, unassigned)
[13]
  Cmax: 5.32 µg/mL
[14]
  Cmax: 0.564 µg/mL
[15]
  Cmax: 0.013 µg/mL
[16]
  Cmax: 0.011 µg/mL
[17]
  Cmax: 0.073 µg/mL
[18]
  Cmax: 0.035 µg/mL

## O=C(O)c1cccnc1 [NIACIN]
[9]
  inhibition: inactive
[19]
  AUC(0-t) at 6 h: 6.98 µg·h/mL
[20]
  inhibition: inactive
[21]
  Cmax at 6 h: 7.47 µg/mL

## CC/C=C\C/C=C\C/C=C\C/C=C\C/C=C\CCCC(=O)N(C)CCNC(=O)c1cccnc1
[13]
  Cmax: 5.06 µg/mL
[14]
  Cmax: 0.4 µg/mL
[15]
  Cmax: 0.011 µg/mL
[16]
  Cmax: 0.028 µg/mL
[22]
  Cmax: BLD
[23]
  Cmax: BLD
[24]
  Drug uptake: Active

## O=C(O)CNC(=O)c1ccccc1O [SALICYLURIC ACID]
[1]
  Drug metabolism: metabolite_detected
